Assays:
[1] = target: T1, Cathepsin G (Homo sapiens) (UniProt P08311); experiment: Inhibition of human cathepsin G using Suc-Ala-Ala-Pro-Phe-AMC as substrate at 1 uM after 30 mins by fluorescence spectrophotometric method relative to control
T1 sequence (whole entry): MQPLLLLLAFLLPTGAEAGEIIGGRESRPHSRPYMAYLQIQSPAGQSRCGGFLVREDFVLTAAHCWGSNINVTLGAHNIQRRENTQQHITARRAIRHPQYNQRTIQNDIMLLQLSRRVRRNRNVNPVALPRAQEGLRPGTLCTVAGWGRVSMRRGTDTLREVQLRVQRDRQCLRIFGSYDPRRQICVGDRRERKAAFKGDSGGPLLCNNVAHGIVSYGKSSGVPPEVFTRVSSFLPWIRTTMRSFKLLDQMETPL
Summary of the method: (§1)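 Panel of ten serine proteases; percent inhibition read at compound concentrations of 1 µM and 10 µM, each value the mean of 2 experiments.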

Trypsin (Homo sapiens) = Trypsin (Homo sapiens) (UniProt P07477+P07478+P35030); experiment: Inhibition of human trypsin using Z-Gly-Pro-Arg-AMC as substrate at 10 uM after 60 mins by fluorescence spectrophotometric method relative to control; type: protein assay; summary of the method: as §1
[2] = target: T2, Neutrophil elastase (Homo sapiens) (UniProt P08246); experiment: Inhibition of human ELA2 using N-MeOSuc-Ala-Ala-Pro-Val-pNA as substrate at 1 uM after 60 mins by spectrophotometric method relative to control; summary of the method: as §1
T2 sequence (whole entry): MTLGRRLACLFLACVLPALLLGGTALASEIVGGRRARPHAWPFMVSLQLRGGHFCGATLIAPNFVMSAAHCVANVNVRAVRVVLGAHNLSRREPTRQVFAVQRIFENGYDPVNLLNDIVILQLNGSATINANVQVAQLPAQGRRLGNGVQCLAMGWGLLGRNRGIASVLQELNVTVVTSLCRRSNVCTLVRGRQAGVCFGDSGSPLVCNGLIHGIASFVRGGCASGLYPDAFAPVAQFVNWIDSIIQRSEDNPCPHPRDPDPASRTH

[3] = target: Coagulation factor X (Homo sapiens) (UniProt P00742); experiment: Inhibition of factor 10a (unknown origin) at 1 uM after 15 mins by fluorescence assay relative to control; summary of the method: as §1
Chymase (Homo sapiens) = target: T3, Chymase (Homo sapiens) (UniProt P23946); experiment: Inhibition of human chymase using Suc-Ala-Ala-Pro-Phe-AMC as substrate at 10 uM after 120 mins by fluorescence spectrophotometric method relative to control; summary of the method: as §1
T3 sequence (whole entry): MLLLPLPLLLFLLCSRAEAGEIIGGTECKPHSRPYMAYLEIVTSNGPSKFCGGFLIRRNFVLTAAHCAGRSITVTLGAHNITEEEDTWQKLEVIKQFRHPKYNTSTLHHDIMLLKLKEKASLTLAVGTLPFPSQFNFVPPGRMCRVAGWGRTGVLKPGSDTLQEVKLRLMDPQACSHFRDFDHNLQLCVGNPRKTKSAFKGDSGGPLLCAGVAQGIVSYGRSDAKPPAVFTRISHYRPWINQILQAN

[4] = target: T4, Hepatocyte growth factor activator serine protease (Homo sapiens) (UniProt Q04756); experiment: Inhibition of C-terminal 10-His tagged recombinant human HGFA (Gln36 to Ser655 residues) expressed in mouse […] cells 10 uM after 15 mins by fluorescence assay relative to control; type: cell-based
T4 sequence (whole entry): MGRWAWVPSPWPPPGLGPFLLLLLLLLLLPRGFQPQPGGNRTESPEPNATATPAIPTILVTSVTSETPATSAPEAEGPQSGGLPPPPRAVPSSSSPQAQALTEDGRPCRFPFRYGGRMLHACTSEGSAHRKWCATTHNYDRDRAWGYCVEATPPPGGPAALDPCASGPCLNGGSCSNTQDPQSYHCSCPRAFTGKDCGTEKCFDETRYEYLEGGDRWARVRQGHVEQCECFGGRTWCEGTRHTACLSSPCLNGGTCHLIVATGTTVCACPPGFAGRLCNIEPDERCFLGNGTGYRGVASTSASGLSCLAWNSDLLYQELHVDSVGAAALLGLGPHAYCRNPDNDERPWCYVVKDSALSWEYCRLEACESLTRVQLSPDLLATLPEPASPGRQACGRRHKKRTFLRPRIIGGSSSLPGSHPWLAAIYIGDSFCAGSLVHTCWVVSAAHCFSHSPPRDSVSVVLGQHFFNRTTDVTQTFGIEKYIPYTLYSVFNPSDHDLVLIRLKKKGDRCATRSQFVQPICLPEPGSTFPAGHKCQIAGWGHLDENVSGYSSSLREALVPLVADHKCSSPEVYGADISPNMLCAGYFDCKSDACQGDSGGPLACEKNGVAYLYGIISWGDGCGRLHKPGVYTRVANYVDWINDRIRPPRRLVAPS

[5] = target: Prothrombin (Homo sapiens) (UniProt P00734); experiment: Inhibition of human thrombin using Z-Gly-Pro-Arg-AMC as substrate at 1 uM after 60 mins by fluorescence spectrophotometric method relative to control; summary of the method: as §1
[6] = target: T5, Suppressor of tumorigenicity 14 protein (Homo sapiens) (UniProt Q9Y5Y6); experiment: Inhibition of matriptase (unknown origin) using BOC-QAR-AMC as substrate at 10 uM after 15 mins by fluorescence assay relative to control; summary of the method: as §1
T5 sequence (whole entry): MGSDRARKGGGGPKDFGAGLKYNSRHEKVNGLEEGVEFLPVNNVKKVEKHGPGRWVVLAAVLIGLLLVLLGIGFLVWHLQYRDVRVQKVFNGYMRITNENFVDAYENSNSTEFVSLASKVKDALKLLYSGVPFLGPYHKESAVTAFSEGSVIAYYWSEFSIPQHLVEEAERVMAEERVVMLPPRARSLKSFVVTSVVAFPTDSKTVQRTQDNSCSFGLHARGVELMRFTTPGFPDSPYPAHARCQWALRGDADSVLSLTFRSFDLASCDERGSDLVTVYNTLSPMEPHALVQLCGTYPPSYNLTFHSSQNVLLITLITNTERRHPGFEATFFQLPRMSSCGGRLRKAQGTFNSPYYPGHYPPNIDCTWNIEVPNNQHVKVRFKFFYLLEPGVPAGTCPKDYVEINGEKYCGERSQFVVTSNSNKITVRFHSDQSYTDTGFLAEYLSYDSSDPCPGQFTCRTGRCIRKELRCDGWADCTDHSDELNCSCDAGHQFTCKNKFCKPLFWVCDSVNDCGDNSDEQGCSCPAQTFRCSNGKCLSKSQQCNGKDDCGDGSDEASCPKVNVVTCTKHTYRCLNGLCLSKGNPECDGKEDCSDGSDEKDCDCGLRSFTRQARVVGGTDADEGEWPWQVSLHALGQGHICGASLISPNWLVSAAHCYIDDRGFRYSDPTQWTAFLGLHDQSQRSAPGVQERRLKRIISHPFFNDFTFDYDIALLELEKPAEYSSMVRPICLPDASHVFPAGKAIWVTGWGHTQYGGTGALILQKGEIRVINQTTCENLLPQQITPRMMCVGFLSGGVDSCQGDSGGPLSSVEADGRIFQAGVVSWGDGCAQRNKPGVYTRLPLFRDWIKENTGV

Sequence of Coagulation factor X (Homo sapiens) (P00742 41-179 limits assumed): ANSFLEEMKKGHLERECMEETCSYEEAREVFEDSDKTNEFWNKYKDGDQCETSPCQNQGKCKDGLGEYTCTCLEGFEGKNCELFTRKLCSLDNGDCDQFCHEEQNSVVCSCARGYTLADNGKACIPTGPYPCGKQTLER
Sequence of Coagulation factor X (Homo sapiens) (P00742 235-488 limits assumed): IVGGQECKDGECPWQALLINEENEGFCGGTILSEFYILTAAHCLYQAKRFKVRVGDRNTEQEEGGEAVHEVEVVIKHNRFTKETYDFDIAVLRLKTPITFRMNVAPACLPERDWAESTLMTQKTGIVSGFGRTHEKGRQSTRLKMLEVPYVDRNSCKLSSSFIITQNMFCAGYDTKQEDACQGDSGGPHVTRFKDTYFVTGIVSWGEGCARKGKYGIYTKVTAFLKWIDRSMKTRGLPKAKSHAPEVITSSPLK

Structure (SMILES) | inhibition [1] [%] | inhibition (Trypsin (Homo sapiens)) [%] | inhibition [2] [%] | inhibition [3] [%] | inhibition (Chymase (Homo sapiens)) [%] | inhibition [4] [%] | inhibition [5] [%] | inhibition [6] [%]
N=C(N)c1ccc(NC(=O)[C@H](NS(=O)(=O)c2ccc(F)cc2)C2CCCCC2)cc1 | < 10 | 97 | < 10 | < 10 | < 10 | 24 | < 10 | < 10
Cc1ccc(S(=O)(=O)N[C@@H](C(=O)Nc2ccc(C(=N)N)cc2)C2CCCCC2)cc1 | < 10 | 96 | < 10 | < 10 | < 10 | 22 | 11 | < 10
Cc1ccc(S(=O)(=O)N[C@@H](C(=O)Nc2ccc(C(=N)N)cc2)c2ccccc2)cc1 | < 10 | 93 | < 10 | < 10 | < 10 | 24 | < 10 | < 10
